Data: ChEMBL document CHEMBL4145559 (ACS Med Chem Lett, 2018)
≈ marks a conversion by molar mass, not a printed value. Calls of active or inactive are those of the source. No cut-off for these calls is given here.

Legend:
Yersinia pestis = test: Antimicrobial activity against Yersinia pestis KIM6+; assay type: functional
[1] = test system: Staphylococcus epidermidis; test: Antimicrobial activity against Staphylococcus epidermidis RP26A; assay type: functional
Method in brief: (§1)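 MICs determined by the standard CLSI broth microdilution method on intact bacteria (E. coli MG1655; S. epidermidis RP26A).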

Escherichia coli = test: Antimicrobial activity against Escherichia coli MG1655 by broth micro dilution method; assay type: functional, organism-based; conditions: K-12 substr. MG1655; method in brief: as §1
[2] = Inhibition of Escherichia coli type 1 signal peptidase using peptide substrate after 30 mins by fluorescence assay
Method in brief: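 Purified E. coli SPase was assayed with the internally quenched fluorogenic peptide (Dabcyl)-AGHDAHA↓SET-(EDANS), with cleavage at the arrow separating the EDANS donor from the Dabcyl acceptor. IC50 was taken as the half-maximal inhibitory concentration.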

HEK293 = test: Cytotoxicity against HEK293 cells up to 128 ug/ml after 24 hrs by resazurin dye based fluorescence assay; assay type: cell-based; conditions: human, hek293, 24 h

C[C@@H](O)[C@H]1C(=O)N2C(C(=O)O)=CS[C@H]12
MIC (Yersinia pestis): 128 µg/mL (≈ 595 µM)
MIC [1]: 128 µg/mL (≈ 595 µM)
Activity (Escherichia coli): inactive
IC50 [2]: 2.99 µg/mL (≈ 13.9 µM)

C[C@@H](O)[C@H]1C(=O)N2C(C(=O)O)=C(S[C@@H]3CC[S+]([O-])C3)S[C@H]12 (stereo not given in full)
MIC [1]: 16 µg/mL (≈ 45.8 µM)
IC50 [2]: 1.16 µg/mL (≈ 3.32 µM)

C[C@@H](O)[C@H]1C(=O)N2C(C(=O)O)=C(SCCN(C)C)S[C@H]12
MIC (Yersinia pestis): > 128 µg/mL
MIC [1]: > 128 µg/mL
IC50 [2]: 3.95 µg/mL (≈ 12.4 µM)

C[C@@H](O)[C@H]1C(=O)N2C(C(=O)O)=C(S[C@@H]3CN[C@H](C(=O)N(C)C)C3)S[C@H]12
MIC (Yersinia pestis): 64 µg/mL (≈ 165 µM)
MIC [1]: 32 µg/mL (≈ 82.6 µM)
IC50 [2]: 1.22 µg/mL (≈ 3.15 µM)

C[C@@H](O)[C@H]1C(=O)N2C(C(=O)O)=C(SCCO)S[C@H]12
MIC (Yersinia pestis): 32 µg/mL (≈ 110 µM)
MIC [1]: 8 µg/mL (≈ 27.5 µM)
Activity (HEK293): Non-Toxic
IC50 [2]: 1.49 µg/mL (≈ 5.11 µM)

C[C@@H](O)[C@H]1C(=O)N2C(C(=O)O)=C(CCc3ccccn3)S[C@H]12
MIC (Yersinia pestis): 32 µg/mL (≈ 99.9 µM)
MIC [1]: 16 µg/mL (≈ 49.9 µM)
IC50 [2]: 1.31 µg/mL (≈ 4.09 µM)

CNCCSC1=C(C(=O)O)N2C(=O)[C@H]([C@@H](C)O)[C@H]2S1
MIC (Yersinia pestis): > 128 µg/mL
MIC [1]: > 128 µg/mL
IC50 [2]: 6.37 µg/mL (≈ 20.9 µM)

C[C@@H](O)[C@H]1C(=O)N2C(C(=O)O)=C(SCCNC=N)S[C@H]12
MIC (Yersinia pestis): 16 µg/mL (≈ 50.4 µM)
MIC [1]: 8 µg/mL (≈ 25.2 µM)
Activity (HEK293): Non-Toxic
IC50 [2]: 1.04 µg/mL (≈ 3.28 µM)

C[C@@H](O)[C@H]1C(=O)N2C(C(=O)O)=C(S[C@H]3CCNC3)S[C@H]12
MIC (Yersinia pestis): 8 µg/mL (≈ 25.3 µM)
MIC [1]: 8 µg/mL (≈ 25.3 µM)
IC50 [2]: 0.8 µg/mL (≈ 2.53 µM)

C[C@@H](O)[C@H]1C(=O)N2C(C(=O)O)=C(SCCOC(N)=O)S[C@H]12 [Sch-34343]
MIC (Yersinia pestis): 16 µg/mL (≈ 47.9 µM)
MIC [1]: 4 µg/mL (≈ 12 µM)
IC50 [2]: 0.96 µg/mL (≈ 2.87 µM)

C[C@@H](O)[C@H]1C(=O)N2C(C(=O)O)=C(SCCN)S[C@H]12
MIC (Yersinia pestis): 16 µg/mL (≈ 55.1 µM)
MIC [1]: 16 µg/mL (≈ 55.1 µM)
Activity (HEK293): Non-Toxic
IC50 [2]: 0.63 µg/mL (≈ 2.17 µM)

C[C@@H](O)[C@H]1C(=O)N2C(C(=O)O)=C(S[C@@H]3CCNC3)S[C@H]12
MIC (Yersinia pestis): 16 µg/mL (≈ 50.6 µM)
MIC [1]: 4 µg/mL (≈ 12.6 µM)
Activity (HEK293): Non-Toxic
IC50 [2]: 1.75 µg/mL (≈ 5.53 µM)
